Experimental data published in publication PMC2233693 (The Journal of General Physiology, 2000).
Positions count from the first letter of the chain named. Like-named read-outs stand apart in the source and are kept apart here.

Columns and labels:
Format in all cases: biochemical
[1] = target: T1, wild-type bovine olfactory CNG channel (α3 subunit) (Bos taurus, UniProt Q03041)
T1 sequence (Q03041 1-663): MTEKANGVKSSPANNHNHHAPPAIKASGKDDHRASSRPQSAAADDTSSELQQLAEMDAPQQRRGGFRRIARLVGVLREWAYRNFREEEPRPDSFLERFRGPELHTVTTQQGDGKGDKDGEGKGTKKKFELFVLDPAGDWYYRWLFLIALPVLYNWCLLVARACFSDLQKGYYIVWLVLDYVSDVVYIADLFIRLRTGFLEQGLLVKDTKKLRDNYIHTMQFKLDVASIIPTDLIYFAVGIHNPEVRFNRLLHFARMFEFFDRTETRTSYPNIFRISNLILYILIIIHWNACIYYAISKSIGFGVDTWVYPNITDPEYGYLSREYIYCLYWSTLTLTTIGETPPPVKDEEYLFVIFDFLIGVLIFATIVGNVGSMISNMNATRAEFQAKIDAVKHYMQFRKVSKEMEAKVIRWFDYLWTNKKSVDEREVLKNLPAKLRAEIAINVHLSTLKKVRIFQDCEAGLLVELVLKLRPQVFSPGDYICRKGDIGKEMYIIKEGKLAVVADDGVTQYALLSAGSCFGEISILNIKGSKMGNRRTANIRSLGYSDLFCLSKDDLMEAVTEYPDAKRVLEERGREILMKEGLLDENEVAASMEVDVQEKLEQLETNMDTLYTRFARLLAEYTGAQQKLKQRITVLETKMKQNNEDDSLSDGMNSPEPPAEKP

[2] = target: T2, E340N mutant bovine olfactory CNG channel (Bos taurus, UniProt Q03041, E340N); experiment: Blockage of macroscopic current by external Ca2+ or Mg2+, outside-out patches; conditions: for Ki: mean ± SD
T2 sequence (Q03041 1-663 E340N): T1 sequence (Q03041 1-663) with E340N
How it was run: (§1)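 Xenopus oocytes injected with wild-type or mutant channel mRNA; outside-out patches with 100 μM cGMP in the pipette. Bath: 110 mM NaCl, 2 mM EDTA, 10 mM HEPES, pH 7.4, plus Ca2+ (NTA-buffered) or Mg2+ (EDTA-buffered); unbuffered above 0.1 mM. Five 1-s ramps (−80 to +80 mV) averaged, leak subtracted. Current normalised to divalent-free current at the same voltage, Hill-fitted per patch; Ki and n given as mean ± SD.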

[3] = target: T3, E340N^‡ mutant bovine olfactory CNG channel (Bos taurus, UniProt Q03041, E340Q); experiment: as above
T3 sequence (Q03041 1-663 E340Q): T1 sequence (Q03041 1-663) with E340Q
How it was run: as §1

[4] = external Mg2+, −80 mV, one experiment

[Ca+2] [Ca^2+]
effect of external Ca2+ on K 1/2 for cAMP or cGMP ([1]; 1 mM Ca2+ in the patch pipette): did not significantly affect K 1/2 | n, Hill coefficient of blockage ([2]; external Ca2+, +80 mV): 0.6 ± 0.2 | Ki ([2]; external Ca2+, +80 mV): 29 ± 6 mM | n, Hill coefficient of blockage ([2]; external Ca2+, −80 mV): 0.6 ± 0.1 | Ki ([2]; external Ca2+, −80 mV): 6.5 ± 4 mM | n, Hill coefficient of blockage ([3]; external Ca2+, +80 mV): 0.5 ± 0.2 | Ki ([3]; external Ca2+, +80 mV, mean ± SD): 19 ± 12 mM | n, Hill coefficient of blockage ([3]; external Ca2+, −80 mV): 0.4 ± 0.2 | Ki ([3]; external Ca2+, −80 mV, mean ± SD): 2.1 ± 0.6 mM

Nc1nc2c(ncn2[C@@H]2O[C@@H]3COP(=O)(O)O[C@H]3[C@H]2O)c(=O)[nH]1 [cGMP]
n(−80 mV), Hill coefficient ([1]; cGMP): 2.7 ± 0.2 | I(−80 mV)/I(+80 mV) ([1]; cGMP-gated current): 1.11 ± 0.03 | EC50 ([1]; read-out: K 1/2, cGMP, +80 mV): 0.0026 ± 0.0006 mM | EC50 ([1]; read-out: K 1/2, cGMP, −80 mV): 0.0025 ± 0.0005 mM | EC50 ([1]; read-out: K 1/2,cG, −80 mV, single patch, Fig. 1 fit): 0.0032 mM | n cG ([1]; −80 mV, single patch, Fig. 1 fit): 2.7

[Mg+2] [Mg^2+]
n, Hill coefficient of blockage ([2]; external Mg2+, +80 mV): 0.6 ± 0.1 | Ki ([2]; external Mg2+, +80 mV): 50 ± 3.6 mM | n, Hill coefficient of blockage ([2]; external Mg2+, −80 mV): 0.6 ± 0.1 | Ki ([2]; external Mg2+, −80 mV): 17 ± 7.2 mM | n, Hill coefficient of blockage ([3]; external Mg2+, +80 mV, one experiment): 0.3 | Ki [3, 4]: 3.4 mM | n, Hill coefficient of blockage [3, 4]: 0.5
